DAGLB inhibitor: DAGLB lipase inhibitors, primary screen, biochemical, fluorescence, HTS; Diacylglycerol lipase-beta (Homo sapiens), Q8NCG7; HEK293T DAGLB membrane lysate, EnzChek fluorogenic substrate; inhibition, % at 5.17 µM; actives 0.059% (n = 340,000); in the data active means inhibition above about 34%
Target sequence (Q8NCG7 whole entry, looked up): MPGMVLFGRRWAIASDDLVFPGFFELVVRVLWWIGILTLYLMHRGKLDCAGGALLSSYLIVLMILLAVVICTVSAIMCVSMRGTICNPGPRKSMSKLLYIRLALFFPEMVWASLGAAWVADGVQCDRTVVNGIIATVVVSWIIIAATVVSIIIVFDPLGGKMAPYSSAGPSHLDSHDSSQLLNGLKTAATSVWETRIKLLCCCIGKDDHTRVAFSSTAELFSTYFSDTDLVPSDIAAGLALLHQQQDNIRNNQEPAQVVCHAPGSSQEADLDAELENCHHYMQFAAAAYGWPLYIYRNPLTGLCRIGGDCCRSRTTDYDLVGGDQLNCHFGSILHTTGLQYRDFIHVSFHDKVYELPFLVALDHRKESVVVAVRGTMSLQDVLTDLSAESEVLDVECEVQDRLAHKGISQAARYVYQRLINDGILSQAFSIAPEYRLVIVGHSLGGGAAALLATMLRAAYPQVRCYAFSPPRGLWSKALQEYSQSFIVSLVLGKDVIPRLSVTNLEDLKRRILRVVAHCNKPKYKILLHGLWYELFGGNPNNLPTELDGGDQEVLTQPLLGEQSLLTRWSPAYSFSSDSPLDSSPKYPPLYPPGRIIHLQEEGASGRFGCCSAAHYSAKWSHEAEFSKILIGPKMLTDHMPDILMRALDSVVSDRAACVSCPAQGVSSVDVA
SKN-1 inh: suppressors of acrylamide-induced Pgst-4::GFP reporter in worms, primary screen, SKN-1 inhibitor project, whole organism, uHTS, GFP/RFP fluorescence ratio, strain VP596; C. elegans VP596 Pgst-4::GFP/RFP ratio, 24 h; inhibition, % at 21.8 µM; actives 0.49% (n = 360,000); AID 624304, 2012;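 active means interference check ratio from 0.5 to 1.5 plus GFP to RFP signal ratio inhibition reaching or exceeding a fixed threshold, cut at about 30% in these data, passing the limit was not always enough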
beta cell repl: inducers of MIN6 beta-cell proliferation, primary screen, ATP luminescence, uHTS | MIN6 cells proliferation, ATPlite luminescence, 48 h; cells starved in 0.2% serum; 100% = growth in 10% serum | proliferation, % at 10 µM | actives 0.29% (n = 330,000) | AID 2380, 2010;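 active means compounds whose signal lies at least 3.5 SD above the mean of all wells on their plate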
bovine MsrA act: bovine MsrA enzyme activators, primary screen, biochemical, absorbance, HTS; Methionine sulfoxide reductase A (Bos taurus); purified bovine MsrA, absorbance read-out; activation, % at 10.6 µM; actives 0.3% (n = 360,000); in the data active means activation above about 7.5%
MT1-MMP act inh: blockers of MT1-MMP proenzyme processing, primary screen, HT1080 RFP-PRO-GFP cells, GFP/RFP fluorescence. Matrix metalloproteinase-14 (Homo sapiens), P50281. GFP/RFP ratio fluorescence, overnight; percent of plate control window, DMSO zero. GFP/RFP ratio change, % at 20 µM. actives 0.061% (n = 360,000);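 active means GFP/RFP ratio change of at least 30% with cell ATP level not reduced by more than half and red fluorescence within 50% of control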
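Compound: 20 µM single dose, 1% DMSO / System: HT1080 RFP-PRO-GFP cells / Controls: DMSO and RFP-L50D-GFP cell wells / Read-out basis: GFP/RFP fluorescence ratio / Schedule: overnight compound exposure at 37 °C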
MsrA inh: bovine MsrA enzyme inhibitors, primary screen, biochemical, absorbance, HTS | purified bovine MsrA, absorbance read-out | actives 0.75% (n = 360,000) | inhibition, % at 15.5 µM | Methionine sulfoxide reductase A (Bos taurus); in the data active means inhibition above about 4.5%
DAGLB inh conf: DAGLB lipase inhibitors, retest, confirmation, biochemical, fluorescence, HEK293T membranes | shares compounds with DAGLB inhibitor | inhibition, % at 5.17 µM | HEK293T DAGLB membrane lysate, EnzChek fluorogenic substrate | actives 73% (n = 190);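 active means mean inhibition over triplicate wells above a set limit taken from the primary lipase screen, cut at about 34% in these data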
Numbers stand for hits. An excerpt weighted towards active compounds, which were near 1.8% of everything screened.

What do the screens show for `O=C(Nc1ccccc1C(=O)N1CCCCCC1)c1cccc([N+](=O)[O-])c1`?
DAGLB inhibitor: inactive; SKN-1 inh: inactive; beta cell repl: inactive; bovine MsrA act: inactive; MT1-MMP act inh: inactive; MsrA inh: inactive

Results for NC(=O)c1c(NC(=O)CSc2nnc(Cc3ccccc3)n2Cc2ccco2)sc2c1CCC2 ?
DAGLB inhibitor: inactive; SKN-1 inh: inactive; beta cell repl: inactive; bovine MsrA act: inactive; MT1-MMP act inh: inactive; MsrA inh: inactive

How did O=C1CC(=C(c2ccccc2)c2ccccc2)C(=O)N1CCCCN1CCN(c2cccc(Cl)c2)CC1 do in these assays?
DAGLB inhibitor: 45; SKN-1 inh: inactive; beta cell repl: inactive; bovine MsrA act: inactive; MT1-MMP act inh: inactive; MsrA inh: inactive; DAGLB inh conf: 53

How did Cc1ccc(NC2=C/C(=N\S(=O)(=O)c3cccs3)c3ccccc3C2=O)c(C)c1 do in these assays?
DAGLB inhibitor: 50; SKN-1 inh: inactive; beta cell repl: inactive; bovine MsrA act: inactive; MT1-MMP act inh: inactive; DAGLB inh conf: 53

How did S=c1[nH]nc(-c2cccc(Cl)c2)n1Cc1ccccc1 do in these assays?
DAGLB inhibitor: inactive; SKN-1 inh: inactive; beta cell repl: inactive; bovine MsrA act: inactive; MT1-MMP act inh: inactive; MsrA inh: inactive

Results for O=C(Nc1cccc(C(F)(F)F)c1)c1cccc(NS(=O)(=O)c2ccc(O)c(C(=O)O)c2)c1 ?
DAGLB inhibitor: 41; SKN-1 inh: inactive; beta cell repl: inactive; bovine MsrA act: inactive; MT1-MMP act inh: inactive; MsrA inh: inactive; DAGLB inh conf: inactive

What do the screens show for `O=C(CN1CCOCC1)Nc1ccc(OC(F)(F)F)cc1`?
DAGLB inhibitor: inactive; SKN-1 inh: inactive; beta cell repl: inactive; bovine MsrA act: inactive; MT1-MMP act inh: inactive; MsrA inh: inactive

What do the screens show for `Cc1noc(C)c1C(=O)OCC(=O)Nc1ncc(Cl)c(C)c1Cl`?
DAGLB inhibitor: inactive; SKN-1 inh: inactive; beta cell repl: inactive; bovine MsrA act: inactive; MT1-MMP act inh: inactive; MsrA inh: inactive

What do the screens show for `COCCNC(=S)N(c1ccccc1)C(C)C`?
DAGLB inhibitor: inactive; SKN-1 inh: inactive; beta cell repl: inactive; bovine MsrA act: inactive; MT1-MMP act inh: inactive; MsrA inh: inactive

What do the screens show for `CO[C@@H]1[C@H](O)CC[C@]2(O)CN(c3ccc(F)cc3)[C@](C)([C@H](O)CC=C(C)C)[C@@H]12`?
MsrA inh: inactive

What do the screens show for `Nc1cc2c(cc1[N+](=O)[O-])-c1ccccc1C2=NO`?
DAGLB inhibitor: 35; SKN-1 inh: inactive; bovine MsrA act: inactive; MT1-MMP act inh: inactive; MsrA inh: inactive; DAGLB inh conf: inactive

Results for CN(C)c1ccc(N=Nc2ccccc2C(=O)OCC(=O)Nc2ccccc2C(F)(F)F)cc1 ?
DAGLB inhibitor: 35; SKN-1 inh: inactive; bovine MsrA act: inactive; MT1-MMP act inh: inactive; MsrA inh: inactive; DAGLB inh conf: 59

How did NC(=S)N/N=C/c1ccc2ccccc2c1 do in these assays?
DAGLB inhibitor: inactive; SKN-1 inh: inactive; beta cell repl: inactive; bovine MsrA act: inactive; MT1-MMP act inh: inactive; MsrA inh: inactive

How did OCC[C@H]1C[C@@H](O)[C@H](O)[C@]2(CCCc3ccccc3O2)O1 do in these assays?
DAGLB inhibitor: inactive; SKN-1 inh: inactive; beta cell repl: inactive; bovine MsrA act: inactive; MT1-MMP act inh: inactive; MsrA inh: inactive

What do the screens show for `Nc1nc(-c2ccccc2)c(N=Nc2ccc(Cl)cc2)s1`?
DAGLB inhibitor: 51; SKN-1 inh: inactive; beta cell repl: inactive; bovine MsrA act: inactive; MT1-MMP act inh: inactive; MsrA inh: inactive; DAGLB inh conf: 84

Results for CC(=O)Nc1ccc(C(=O)Nc2ccc(S(=O)(=O)N3CCCCC3)cc2)cc1 ?
DAGLB inhibitor: inactive; SKN-1 inh: inactive; beta cell repl: inactive; bovine MsrA act: inactive; MT1-MMP act inh: inactive; MsrA inh: inactive

What do the screens show for `CCn1cc(/C=C(\NC(=O)c2ccc(OC)c(OC)c2)C(=O)NCCN2CCOCC2)c2ccccc21`?
DAGLB inhibitor: inactive; SKN-1 inh: inactive; beta cell repl: inactive; bovine MsrA act: inactive; MT1-MMP act inh: inactive; MsrA inh: inactive

Screening results from PubChem.
